# In ChEMBL document CHEMBL4190303, “Chemical Constituents of Propolis from Vietnamese Trigona minor and Their Antiausterity Activity against the PANC-1 Human Pancreatic Cancer Cell Line” (2017):
# Calls of active or inactive are those of the source. The rule behind the calls is not given here.
# Tested on: PANC-1
# Assay: Antiausteritic activity against human PANC1 cells in nutrient-deprived medium assessed as decrease in cell viability measured after 24 hrs by WST-8 assay
# Format: functional
row,SMILES,PC50
1,CC(=O)OC/C(=C\CC[C@@H](C)[C@H]1CC[C@@]2(C)[C@@H]3CC[C@H]4C(C)(C)C(=O)CC[C@@]45C[C@@]35CC[C@]12C)C(=O)O,77.5 µM
2,CC(=O)OC/C(=C\CC[C@@H](C)[C@H]1CC[C@@]2(C)[C@@H]3CC[C@H]4C(C)(C)[C@@H](O)CC[C@@]45C[C@@]35CC[C@]12C)C(=O)O,22.6 µM
3,COC(=O)OC/C(=C\CC[C@@H](C)[C@H]1CC[C@@]2(C)[C@@H]3CC[C@H]4C(C)(C)C(=O)CC[C@@]45C[C@@]35CC[C@]12C)C(=O)O,32.9 µM
4,CC(=O)/C=C/C[C@@H](C)[C@H]1CC[C@@]2(C)[C@@H]3CC[C@H]4C(C)(C)[C@@H](O)CC[C@@]45C[C@@]35CC[C@]12C,16.4 µM
5,C/C(=C\C(O)C[C@@H](C)[C@H]1CC[C@@]2(C)[C@@H]3CC[C@H]4C(C)(C)C(=O)CC[C@@]45C[C@@]35CC[C@]12C)C(=O)O (some centres undefined),16.8 µM
6,C[C@H](CC/C=C(\CO)C(=O)O)[C@H]1CC[C@@]2(C)[C@@H]3CC[C@H]4C(C)(C)[C@@H](O)CC[C@@]45C[C@@]35CC[C@]12C,47.6 µM
7,C/C(=C\C(O)C[C@@H](C)[C@H]1CC[C@@]2(C)[C@@H]3CC[C@H]4C(C)(C)[C@@H](O)CC[C@@]45C[C@@]35CC[C@]12C)C(=O)O (some centres undefined),64.4 µM
8,C[C@H](CC/C=C(\CO)C(=O)O)[C@H]1CC[C@@]2(C)[C@@H]3CC[C@H]4C(C)(C)C(=O)CC[C@@]45C[C@@]35CC[C@]12C,93.8 µM
9,C[C@H](CC/C=C(\CO)C(=O)O)[C@H]1CC[C@@]2(C)[C@@H]3CC[C@H]4C(C)(C)[C@H](O)CC[C@@]45C[C@@]35CC[C@]12C,3.7 µM
10,C/C(=C\C(O)C[C@@H](C)[C@H]1CC[C@@]2(C)[C@@H]3CC[C@H]4C(C)(C)[C@H](O)CC[C@@]45C[C@@]35CC[C@]12C)C(=O)O (stereo in doubt; 4),16.1 µM
11,C/C(=C\C(O)C[C@@H](C)[C@H]1CC[C@@]2(C)[C@@H]3CC[C@H]4C(C)(C)[C@H](O)CC[C@@]45C[C@@]35CC[C@]12C)C(=O)O (stereo in doubt; 5) [listing 1 of 2 here],4.3 µM
12,COc1cc(C[C@H]2C(=O)OC[C@@H]2Cc2ccc(OC)c(OC)c2)ccc1O [ARCTIGENIN],0.8 µM
13,CC(C)=CCC[C@@H](C)[C@H]1CC[C@@]2(C)[C@@H]3CC[C@H]4C(C)(C)C(=O)CC[C@@]45C[C@@]35CC[C@]12C [CYCLOARTENONE],>100 µM
14,CC(C)=CCC[C@@H](C)[C@H]1CC[C@@]2(C)C3=C(CC[C@]12C)[C@@]1(C)CC[C@H](O)C(C)(C)[C@@H]1CC3 [LANOSTEROL],68.7 µM
15,C/C(=C\CC[C@@H](C)[C@H]1CC[C@@]2(C)[C@@H]3CC[C@H]4C(C)(C)[C@@H](O)CC[C@@]45C[C@@]35CC[C@]12C)C(=O)O [MANGIFEROLIC ACID],>100 µM
16,C/C(=C\CC[C@@H](C)[C@H]1CC[C@@]2(C)[C@@H]3CC[C@H]4C(C)(C)C(=O)CC[C@@]45C[C@@]35CC[C@]12C)C(=O)O [MANGIFERONIC ACID],>100 µM
17,CC(=O)O[C@H]1C(=O)[C@@]2(C)[C@H]([C@H](OC(=O)c3ccccc3)[C@]3(O)C[C@H](OC(=O)[C@H](O)[C@@H](NC(=O)c4ccccc4)c4ccccc4)C(C)=C1C3(C)C)[C@]1(OC(C)=O)CO[C@@H]1C[C@@H]2O [PACLITAXEL],>100 µM

# Tested on: PANC-1
# Assay: Antiausteritic activity against human PANC1 cells in nutrient-deprived medium assessed as changes in cell morphology at 5 uM after 24 hrs by ethidium bromide/acridine orange staining based phase contrast microscopy
# Format: functional
# Procedure, shortened: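 PANC-1 seeded in 60 mm dishes (1 × 10^6), grown 24 h in DMEM at 37 °C, 5% CO2, washed twice with PBS, then switched to NDM with or without compound. After 24 h, EB/AO reagent added for 5 min. Imaged at 40× in fluorescence and phase-contrast modes. AO marks live cells green, EB marks dead cells red.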
row,SMILES,Activity
1,C/C(=C\C(O)C[C@@H](C)[C@H]1CC[C@@]2(C)[C@@H]3CC[C@H]4C(C)(C)[C@H](O)CC[C@@]45C[C@@]35CC[C@]12C)C(=O)O (stereo in doubt; 5) [listing 2 of 2 here],Active

# Tested on: PANC-1
# Assay: Inhibition of colony formation in human PANC1 cells after 10 days by crystal violet staining based assay
# Format: functional, cell-based
# Procedure, shortened: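 500 cells/well plated in DMEM and allowed to attach for 24 h at 37 °C, 5% CO2. Treated at 12.5, 25 and 50 μM in DMEM and grown for 10 days. Cells washed with PBS, fixed in 4% formaldehyde, stained with crystal violet for 10 min. Three independent repeats.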
row,SMILES,inhibition
1,C/C(=C\C(O)C[C@@H](C)[C@H]1CC[C@@]2(C)[C@@H]3CC[C@H]4C(C)(C)[C@H](O)CC[C@@]45C[C@@]35CC[C@]12C)C(=O)O (stereo in doubt; 5) [listing 2 of 2 here],Dose-dependent effect
